SMILES strings stand for the structures. Values without a mark were called inactive.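 How the source made its calls: active means growth inhibition above 25% in both replicates, a cutoff set 3 SD above the mean; inconclusive means above 25% in only one replicate; inactive means the rest.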

The test in a line: S. cerevisiae growth inhibition in permissive medium (OD615), pilot counter-assay for S. cerevisiae lifespan shortening project, permissive growth control (AID 705). The settings on record: OD615, 24 h, at 10 µM, active compounds read high. The essentials: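 Timing: 24 h exposure, 30 °C / Material: Saccharomyces cerevisiae strain carrying genetically modified DeaD replicative-lifespan system / Signal: OD at 615 nm / Compound: 10 µM single dose, 0.25% DMSO / Medium: SC raffinose/galactose permissive medium / Evaluation: reduction in yeast growth (OD615)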
Turning to `CCOC1CCCCC1NS(=O)(=O)c1ccc(Cl)cc1` (stereo not given), the growth inhibition was -3.5%.

For the compound `COc1cccc(CNC(=O)c2ccc(NC(=O)C3CCCO3)cc2)c1` (stereo not given), the growth inhibition is -23.1%.

Take `Cc1cc2cc(CNC(=O)c3ccc(Br)o3)ccc2[nH]1`: the growth inhibition is -6.49%. As for `COc1ccc(C2C(C(=O)c3cccs3)=C(O)C(=O)N2c2nnc(C)s2)cc1OC` (stereo not given), the growth inhibition was -6.25%. Consider `O=C(NCCN1C(=O)C2C3C=CC(C3)C2C1=O)Nc1ccc(Br)cc1` (stereo not given), for which the growth inhibition is -9%. Consider `CC1CCN(c2nc3ccccc3nc2C(C#N)S(=O)(=O)c2ccccc2)CC1` (stereo not given), for which the growth inhibition was -32.5%. `O=C(COc1ccccc1)Nc1nnc(-c2ccc(Cl)s2)o1`: the growth inhibition is -2.75%. For the compound `O=C(Cn1cc2c(n1)CCCC2)NC1CCCCCC1`, the growth inhibition is 4.4%. For the compound `O=C(CCn1c(=O)sc2ccccc21)NCc1ccccc1`, the growth inhibition is 4.34%. The result for `COc1ccc(CNc2ccc3cn[nH]c3c2)c(OC)c1OC` reads -1.74%; that for `Cc1ccc(NC(=O)C2CCCN2S(=O)(=O)c2ccc3c(c2)CCC(=O)N3)cc1Cl` (stereo not given), -9.43%; that for `COc1ccc(OC)c(NC(=O)c2c(NC(=O)CNCc3ccco3)sc3c2CCC3)c1`, -0.125%.

On to `C=C(C)CSc1nc2c(cc1C#N)CCC2`, for which the growth inhibition is 9.43%.

In the case of `CCOC(=O)c1[nH]c2cc(OC)c(OC)cc2c1NC(=O)c1ccc2c(c1)OCO2`, the growth inhibition was -7.63%. The result for `COC(=O)c1ccccc1Nc1cc(C)nc2nc(C)nn12` reads -5.25%. The result for `COC(=O)c1ccccc1NC(=O)CSc1nccn1C` reads -3.94%; that for `O=CN1CCN(C(C(=O)NC2CCCC2)c2ccc(Cl)cc2)CC1` (stereo not given), -7.98%; that for `O=C(NCCC1=CCCCC1)c1ccc2c(=O)n3c(nc2c1)CCCCC3`, -10.1%. Next, `Cc1ccc(CNC(=O)CCS(=O)(=O)c2cccc3nsnc23)cc1`: -2.81%.

With `COc1cc(NC(=O)CN2CC(c3ccccc3)CC2=O)cc(OC)c1` (stereo not given), the growth inhibition is -20.8%. The result for `Cc1cccc(OCCn2c(=O)n(C)c3ccccc32)c1` reads -9.27%. Next, `C1=C(N2CCOCC2)/C(=C/c2nc3ccccc3[nH]2)CC1`: -10.4%; `Nc1nonc1-n1nncc1-c1ccccc1`: -8.35%; `O=C1CC(c2ccco2)Sc2nc3ccccc3n21` (stereo not given): -10.5%. Take `CCC1CCCCN1Cc1nc2c(c(=O)n(C)c(=O)n2C)n1Cc1ccccc1` (stereo not given): the growth inhibition is 6.88%. Next, `CCOCCCNC(=O)C(c1ccc(Cl)cc1)N1CCN(C(=O)c2ccco2)CC1` (stereo not given): -19.4%. For `O=C(C1CC1)N1CCc2cc(Br)cc(S(=O)(=O)NCCCN3CCCC3)c21`, the growth inhibition is -9.22%. With `COc1ccc(CCN=C2SCC(=O)N2C)cc1OC`, the growth inhibition was 3.32%. As to `CCOc1ccccc1NC(=O)C1CCC(CNc2c(N3CCOCC3)c(=O)c2=O)CC1` (stereo not given), the growth inhibition is 0.95%.

For `Cc1ccc(-n2c(SCC(=O)NCC3CCCO3)nc3c(c2=O)SCC3)cc1` (stereo not given), the growth inhibition is -10.7%. On to `O=C(CCS(=O)(=O)c1cccc2nonc12)NCCc1ccccc1`, for which the growth inhibition is -9.93%. On to `O=c1c2cc(-c3ccccc3)sc2ncn1/N=C/c1ccco1`, for which the growth inhibition was -7.51%. `Cc1nnc(NC(=O)CSC2CCCCC2)s1`: the growth inhibition is 3.88%. Next, `COc1cccc(N2CCN(C3CC(=O)N(c4ccc(Cl)cc4)C3=O)CC2)c1` (stereo not given): -8.98%; `Cc1cc(Nc2cccc(F)c2)n2nc(C)nc2n1`: -13.6%. Turning to `CCCCNc1nc2c(c(=O)n(C)c(=O)n2C)n1CCC`, the growth inhibition is -8.32%. Consider `Cc1ccc2c(c1)N(CCCC(=O)NCc1ccc3c(c1)OCO3)C(=O)CO2`, for which the growth inhibition was -5.25%. As to `Cc1c(C(=O)N2CCC(C(N)=O)CC2)sc(N)c1C#N`, the growth inhibition is -12.1%.

On to `Cc1cc(NC(=O)c2cc(CC(C)C)on2)no1`, for which the growth inhibition is -5.71%. In the case of `COC(=O)c1nc2n(n1)C(c1cccc(Cl)c1)C1=C(CCCC1=O)N2` (stereo not given), the growth inhibition was -4.09%.

For the origin of these results see PubChem BioAssay.
